Key:
NCI/ADR-RES = test: Ratio of tamoxifen IC50 to compound IC50 for human MCF7/ADR cells; format: functional
MDA-MB-231 [1] = test: Ratio of tamoxifen IC50 to compound IC50 for human MDA-MB-231 cells; format: functional
MDA-MB-231 [2] = test: Cytotoxicity against human MDA-MB-231 cells after 48 hrs by MTT assay; format: functional, cell-based
Outline: (§1)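 Cells kept in DMEM with 10% heat-inactivated FBS, 4.5 g/L D-glucose, sodium pyruvate and L-glutamine at 37 °C, 5% CO2. Seeded at 1 × 10^4 cells/well, left to adhere 24 h, then exposed 48 h to a range of concentrations at 0.05% (v/v) DMSO final. MTT added for 4 h, absorbance at 550 nm. Viability taken relative to control wells; IC50 from triplicates, mean ± SD.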

[3] = Cytotoxicity against human MCF7/ADR cells after 48 hrs by MTT assay; format: functional, cell-based, NCI/ADR-RES; outline: as §1
[4] = target: T1, Tyrosine-protein phosphatase non-receptor type 1 (Homo sapiens, UniProt P18031); test: Inhibition of human recombinant PTP1B using p-nitrophenyl phosphate as substrate after 30 mins
T1 sequence (P18031 whole entry): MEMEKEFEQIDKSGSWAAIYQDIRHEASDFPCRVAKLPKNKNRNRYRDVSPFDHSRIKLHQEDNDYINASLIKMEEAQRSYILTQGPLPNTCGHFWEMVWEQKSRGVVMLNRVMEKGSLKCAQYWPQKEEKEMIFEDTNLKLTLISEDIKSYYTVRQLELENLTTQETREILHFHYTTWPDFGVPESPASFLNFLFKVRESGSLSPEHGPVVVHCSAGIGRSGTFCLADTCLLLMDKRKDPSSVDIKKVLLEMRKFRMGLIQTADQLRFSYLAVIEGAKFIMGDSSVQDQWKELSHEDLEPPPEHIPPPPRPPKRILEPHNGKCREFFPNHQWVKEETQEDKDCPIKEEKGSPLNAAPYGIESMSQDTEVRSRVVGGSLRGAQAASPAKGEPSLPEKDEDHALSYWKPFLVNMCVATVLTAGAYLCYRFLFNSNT
Outline: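 Human recombinant enzyme (0.05–0.1 µg) with 2 mM p-NPP in 50 mM citrate pH 6.0, 0.1 M NaCl, 1 mM EDTA, 1 mM DTT, 37 °C for 30 min. IC50 by regression, mean ± SD of three replicates.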

MCF7 = test: Cytotoxicity against human MCF7 cells after 48 hrs by MTT assay; format: functional, cell-based; outline: as §1
[5] = Homo sapiens, MDA-MB-231, 48 h, read-out: IC50
[6] = Homo sapiens, NCI/ADR-RES, 48 h, read-out: IC50
[7] = Homo sapiens, MCF7, 48 h, read-out: IC50

| Compound | IC50 [4] [µM] | Ratio IC50 (NCI/ADR-RES) | Ratio IC50 (MDA-MB-231 [1]) | IC50 (MDA-MB-231 [2]; [5]) [µM] | IC50 [3, 6] [µM] | IC50 (MCF7; [7]) [µM] | IC50 (MDA-MB-231 [2]; mda-mb-231) | IC50 ([3]; nci/adr-res) | IC50 (MCF7; mcf7) |
| --- | --- | --- | --- | --- | --- | --- | --- | --- | --- |
| CC(C)=CCc1cc(-c2coc3c(CC=C(C)C)c(O)ccc3c2=O)ccc1O [ERYSUBIN F] | 7.8 | – | – | – | – | – | – | – | – |
| COc1cc2c(cc1[C@H]1COc3cc(O)cc(O)c3C1=O)C=CC(C)(C)O2 [ERYTHRADDISON IV] | 13.8 | – | – | 6.34 | 6.06 | 11 | – | – | – |
| COC(c1c2c(c(O)c3c(=O)c(-c4ccc(O)cc4)coc13)C=CC(C)(C)O2)C(O)C(C)(C)O (centres undefined) [ERYTHRADDISON I] | > 30 | – | – | – | – | – | Not Active | Not Active | Not Active |
| CC/C(=C(\c1ccccc1)c1ccc(OCCN(C)C)cc1)c1ccccc1 [TAMOXIFEN] | – | – | – | – | – | 11.4 | – | – | – |

More lines, in order of falling IC50 [4], values ahead:

| IC50 [4] [µM] | Compound | Ratio IC50 (NCI/ADR-RES) | Ratio IC50 (MDA-MB-231 [1]) | IC50 (MDA-MB-231 [2]; [5]) [µM] | IC50 [3, 6] [µM] | IC50 (MCF7; [7]) [µM] | IC50 (MDA-MB-231 [2]; mda-mb-231) | IC50 ([3]; nci/adr-res) | IC50 (MCF7; mcf7) |
| --- | --- | --- | --- | --- | --- | --- | --- | --- | --- |
| 24.2 | CC(C)=CCc1c2c(c(O)c3c(=O)c(-c4ccc(O)cc4)coc13)CC(C(C)(C)O)O2 (centres undefined) [ECHRENONE B10] | 1.93 | >3 | 3.97 | 5.76 | 4.32 | – | – | – |
| 17.4 | CC(C)=CCc1cc2c(=O)c(-c3ccc(O)cc3O)coc2c(CC=C(C)C)c1O [ERYTHRADDISON II] | – | – | 4.57 | 6.75 | 11.4 | – | – | – |
| 4.6 | COc1ccc([C@H]2COc3cc(O)cc(O)c3C2=O)cc1CC=C(C)C [ERYTHRADDISON III] | – | – | 6.92 | 9.22 | 6.84 | – | – | – |

— ChEMBL document CHEMBL2157970, “New prenylated isoflavonoids as protein tyrosine phosphatase 1B (PTP1B) inhibitors from Erythrina addisoniae” (Bioorg Med Chem, 2012)
